# ChEMBL document CHEMBL4024708, “Recent synthetic and medicinal perspectives of dihydropyrimidinones: A review” (Eur J Med Chem, 2017)
# Legend:
# Klebsiella pneumoniae = assay: Antibacterial activity against Klebsiella pneumoniae MTCC 7028 by spectrophotometric method; assay type: functional
# Procedure, shortened: (§1)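 Serial broth dilution, 200 to 15.625 μg/mL, in nutrient broth, sonicated 10 min. Inoculum gave a starting density of 10^3–10^4 CFU/mL. Flasks were shaken at 200 rpm and 37 °C, and growth followed by the rise in absorbance at 600 nm. MIC is the lowest concentration inhibiting the organism. Controls: compound without inoculum, and inoculum without compound.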
# Escherichia coli = assay: Antibacterial activity against Escherichia coli MTCC 443 by spectrophotometric method; assay type: functional; procedure, shortened: as §1
# Pseudomonas aeruginosa = assay: Antibacterial activity against Pseudomonas aeruginosa MTCC 2581 by spectrophotometric method; assay type: functional; procedure, shortened: as §1
# [1] = Antioxidant activity assessed as DPPH free radical scavenging activity at 12.5 ppm after 30 mins in dark by spectrophotometric method relative to control; assay type: functional
# Procedure, shortened: (§2)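 DPPH (1,1-diphenyl-2-picrylhydrazyl) radical scavenging assay. The change in absorbance was read at 517 nm on a spectrophotometer. Activity is given as percent inhibition of the DPPH radical, calculated as (absorbance of control − absorbance of sample)/absorbance of control × 100.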
# Staphylococcus aureus = assay: Antibacterial activity against Staphylococcus aureus MTCC 3160 by spectrophotometric method; assay type: functional; procedure, shortened: as §1
# Rattus norvegicus = assay: Anti-inflammatory activity in rat assessed as inhibition of carrageenan-induced hind paw edema at 10 mg/kg, po pretreated for 1 hr followed by carrageenan challenge measured after 3 hrs by plethysmometer relative to control; assay type: functional
# Procedure, shortened: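 Albino rats; carrageenan-induced paw edema test after Winter et al., with diclofenac sodium as reference standard. Percentage reduction in inflammation recorded 3 h after carrageenan, relative to carrageenan-only animals.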
# Mus musculus [2] = assay: Anticonvulsant activity in ip dosed maximal electroshock induced seizure mouse model assessed as suppression of hind limb tonic extension measured at 0.5 hrs post dose; assay type: functional; settings: read-out: MED
# Procedure, shortened: (§3)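 Albino mice given the compound ip, suspended in 0.5% methyl cellulose–water, at 30, 100 and 300 mg/kg. Maximal electroshock by corneal electrodes: 50 mA, 60 Hz, 0.2 s. Abolition of hind limb tonic extension scored as protection. Value is the minimum dose active in half or more of the mice.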
# Mus musculus [3] = assay: Anticonvulsant activity in ip dosed maximal electroshock induced seizure mouse model assessed as suppression of hind limb tonic extension measured at 4 hrs post dose; assay type: functional; settings: read-out: MED; procedure, shortened: as §3
# [4] = molecular target: T1, Alpha-1A adrenergic receptor (Homo sapiens, UniProt P35348); assay: Displacement of [125I]L-762,459 from recombinant human alpha1a adrenergic receptor expressed in mammalian cells measured after 1 hr; assay type: cell-based
# T1 sequence (P35348 whole entry): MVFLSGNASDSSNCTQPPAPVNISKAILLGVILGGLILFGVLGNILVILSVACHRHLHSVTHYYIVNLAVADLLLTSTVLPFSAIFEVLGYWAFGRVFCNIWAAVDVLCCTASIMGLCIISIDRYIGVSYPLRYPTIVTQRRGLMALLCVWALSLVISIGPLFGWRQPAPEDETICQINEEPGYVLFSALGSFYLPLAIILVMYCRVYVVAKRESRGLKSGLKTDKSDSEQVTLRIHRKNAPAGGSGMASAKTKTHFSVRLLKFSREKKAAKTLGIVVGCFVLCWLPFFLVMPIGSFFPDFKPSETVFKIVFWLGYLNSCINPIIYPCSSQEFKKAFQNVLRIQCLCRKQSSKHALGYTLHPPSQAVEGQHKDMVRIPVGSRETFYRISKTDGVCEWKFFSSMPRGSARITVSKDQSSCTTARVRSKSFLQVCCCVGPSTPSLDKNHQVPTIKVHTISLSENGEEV
# [5] = Antioxidant activity assessed as DPPH free radical scavenging activity at 100 ppm after 30 mins in dark by spectrophotometric method relative to control; assay type: functional; procedure, shortened: as §2
# [6] = Antioxidant activity assessed as cupric ion reducing activity by measuring increase in absorbance at 100 ppm by CUPRAC assay; assay type: functional
# Procedure, shortened: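 CUPRAC assay. Sample solution was mixed with distilled water, at a pH close to 7. Reduction of Cu(II) to Cu(I) was followed as the increase in absorbance at 450 nm of the reaction mixture.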
# [7] = Antioxidant activity assessed as cupric ion reducing activity by measuring increase in absorbance at 12.5 ppm by CUPRAC assay; assay type: functional
# Procedure, shortened: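 CUPRAC: reduction of Cu(II) to Cu(I) followed by the increase in absorbance at 450 nm. Sample and distilled water were made up to 4 mL total, near pH 7. Compounds were tested at 12.5–100 ppm, with gallic acid and quercetin as standards.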
# [8] = Half-life in Beagle dog at 0.5 mg/kg, iv by LC-MS analysis; assay type: ADME, organism-based, Canis lupus familiaris; settings: in vivo
# CCRF-CEM = assay: cells; settings: Homo sapiens, 48 h
# SR = assay: Growth inhibition of human SR cells after 48 hrs by SRB assay; assay type: functional
structure (smiles),measurement,setting,value
CCC(=O)C1=C(C)NC(=O)NC1c1cc(Cl)cc(Cl)c1 (stereo not given),MIC,Klebsiella pneumoniae,31.2 to 62.5 µg/mL
same,MIC,Escherichia coli,15.6 to 31.2 µg/mL
same,MIC,Pseudomonas aeruginosa,15.6 to 31.2 µg/mL
same,Activity,[1],17.3%
CCC(=O)C1=C(C)NC(=O)NC1c1ccc([N+](=O)[O-])cc1 (stereo not given),MIC,Pseudomonas aeruginosa,15.6 to 31.2 µg/mL
same,MIC,Staphylococcus aureus,62.5 to 125 µg/mL
CCC(=O)C1=C(C)NC(=O)NC1c1cccc(Cl)c1 (stereo not given),MIC,Klebsiella pneumoniae,31.2 to 62.5 µg/mL
same,MIC,Escherichia coli,15.6 to 31.2 µg/mL
same,MIC,Pseudomonas aeruginosa; read-out: MIC,62.5 µg/mL
COc1ccc(C2NC(=S)NC(c3ccc(C)cc3)=C2CC(=O)O)cc1 (stereo not given),inhibition in vivo at 10 mg/kg,Rattus norvegicus,33%
Cc1ccc(C2=C(CC(=O)O)C(c3ccc(Cl)cc3)NC(S)=N2)cc1 (stereo not given),inhibition in vivo at 10 mg/kg,Rattus norvegicus,22%
COc1ccc(C2C=C(n3nc(-c4ccccc4)nc3-c3ccccc3)N=C(S)N2)c(OC)c1 (stereo not given),minimal effective dose,Mus musculus [2],30 mg/kg
same,minimal effective dose,Mus musculus [3],300 mg/kg
COc1ccc(C2NC(S)=NC(c3ccccc3)=C2CC(=O)O)cc1 (stereo not given),inhibition in vivo at 10 mg/kg,Rattus norvegicus,32%
SC1=NC(n2nc(-c3ccccc3)nc2-c2ccccc2)=CC(c2ccccc2Cl)N1 (stereo not given),minimal effective dose,Mus musculus [2],30 mg/kg
same,minimal effective dose,Mus musculus [3],300 mg/kg
COCC1=C(C(=O)NCCCN2CCC(C#N)(c3ccc(F)cc3)CC2)[C@@H](c2ccc(F)cc2)NCN1,Ki,[4],0.00017 µM
O=c1c(O)c(-c2ccc(O)c(O)c2)oc2cc(O)cc(O)c12,Activity,[5],82.3%
same,Activity,[1],55.3%
same,absorbance,[6],1.2
O=C(O)CC1=C(c2ccc(Cl)cc2)N=C(S)NC1c1ccccc1 (stereo not given),inhibition in vivo at 10 mg/kg,Rattus norvegicus,20%
CCC(=O)C1=C(C)NC(=O)NC1c1ccc(OC)cc1 (stereo not given),MIC,Klebsiella pneumoniae,31.2 to 62.5 µg/mL
same,absorbance,[7],0.05
same,MIC,Pseudomonas aeruginosa; read-out: MIC,250 µg/mL
same,MIC,Staphylococcus aureus,250 µg/mL
CCC(=O)C1=C(C)NC(=O)NC1c1cccc(OC)c1 (stereo not given),MIC,Pseudomonas aeruginosa; read-out: MIC,250 µg/mL
same,MIC,Staphylococcus aureus,250 µg/mL
O=C(O)c1cc(O)c(O)c(O)c1,Activity,[5],92.4%
same,Activity,[1],62.4%
same,absorbance,[6],1.4
CC(=O)C1=C(C)NC(=O)NC1c1ccccc1 (stereo not given),MIC,Escherichia coli,15.6 to 31.2 µg/mL
same,Activity,[5],64.4%
same,MIC,Pseudomonas aeruginosa; read-out: MIC,250 µg/mL
same,absorbance,[6],0.87
same,MIC,Staphylococcus aureus,62.5 to 125 µg/mL
COCC1=C(C(=O)NCCCN2CCC(c3ccc(F)cc3)CC2)[C@@H](c2ccc(F)c(F)c2)NC(=O)N1,half-life,[8],7 to 8 h
SC1=NC(n2nc(-c3ccccc3)nc2-c2ccccc2)=CC(c2ccc(-c3ccco3)cc2)N1 (stereo not given),minimal effective dose,Mus musculus [2],30 mg/kg
same,minimal effective dose,Mus musculus [3],300 mg/kg
O=C(O)CC1=C(c2ccccc2)N=C(S)NC1c1ccc(Cl)cc1 (stereo not given),inhibition in vivo at 10 mg/kg,Rattus norvegicus,30%
O=c1/c(=C/c2ccc([N+](=O)[O-])o2)sc2n1C(c1ccc3c(c1)OCO3)C=C(c1cc(F)c(Cl)cc1Cl)N=2 (stereo not given),GI50,CCRF-CEM,3.24 µM
same,GI50,SR,3.34 µM
O=C(O)CC1=C(c2ccc(Cl)cc2)NC(=S)NC1c1cccs1 (stereo not given),inhibition in vivo at 10 mg/kg,Rattus norvegicus,16%
CC(=O)C1=C(C)NC(=O)NC1c1ccc([N+](=O)[O-])cc1 (stereo not given),MIC,Klebsiella pneumoniae,31.2 to 62.5 µg/mL
CC(=O)C1=C(C)NC(=O)NC1c1ccc(Cl)cc1 (stereo not given),MIC,Klebsiella pneumoniae,31.2 to 62.5 µg/mL
same,MIC,Pseudomonas aeruginosa; read-out: MIC,250 µg/mL
